Assay results: ChEMBL document CHEMBL1136991, “Novel potent BRAF inhibitors: toward 1 nM compounds through optimization of the central phenyl ring” (J Med Chem, 2009)

How the values were obtained:
[1] = target: Calcium/calmodulin-dependent protein kinase type 1 (Homo sapiens) (UniProt Q14012); assay: Inhibition of CAMK1 at 1 uM relative to control
[2] = Inhibition of p38S at 1 uM relative to control
[3] = target: T1, Aurora kinase C (Homo sapiens) (UniProt Q9UQB9); assay: Inhibition of Aurora C at 1 uM relative to control
T1 sequence (whole entry): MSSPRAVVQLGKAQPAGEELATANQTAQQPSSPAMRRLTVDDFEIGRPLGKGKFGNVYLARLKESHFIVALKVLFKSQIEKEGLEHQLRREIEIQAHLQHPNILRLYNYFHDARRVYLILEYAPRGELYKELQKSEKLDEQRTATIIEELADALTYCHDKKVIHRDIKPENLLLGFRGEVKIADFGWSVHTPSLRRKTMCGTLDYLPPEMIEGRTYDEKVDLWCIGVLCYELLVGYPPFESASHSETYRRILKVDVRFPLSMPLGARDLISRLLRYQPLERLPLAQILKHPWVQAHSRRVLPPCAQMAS

[4] = target: RAC-alpha serine/threonine-protein kinase (Homo sapiens) (UniProt P31749); assay: Inhibition of PKBalpha at 1 uM relative to control
RAC-alpha serine/threonine-protein kinase (Homo sapiens), sequence (P31749 whole entry): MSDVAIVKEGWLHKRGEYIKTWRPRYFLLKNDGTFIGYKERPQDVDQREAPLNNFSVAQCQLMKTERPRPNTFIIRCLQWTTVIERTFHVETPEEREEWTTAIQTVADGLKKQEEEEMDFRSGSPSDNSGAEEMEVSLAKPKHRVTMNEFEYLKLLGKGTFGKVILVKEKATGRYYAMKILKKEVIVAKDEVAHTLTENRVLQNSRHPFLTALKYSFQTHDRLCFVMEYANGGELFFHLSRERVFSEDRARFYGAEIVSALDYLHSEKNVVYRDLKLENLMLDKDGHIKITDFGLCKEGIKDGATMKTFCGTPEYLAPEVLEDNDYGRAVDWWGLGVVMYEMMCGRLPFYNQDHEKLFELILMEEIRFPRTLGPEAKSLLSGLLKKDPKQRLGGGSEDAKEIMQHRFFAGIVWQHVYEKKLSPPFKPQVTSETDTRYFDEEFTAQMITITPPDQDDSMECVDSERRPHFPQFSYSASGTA

[5] = target: Rho-associated protein kinase 2 (Homo sapiens) (UniProt O75116); assay: Inhibition of ROCK2 at 1 uM relative to control
Rho-associated protein kinase 2 (Homo sapiens), sequence (O75116 whole entry, looked up): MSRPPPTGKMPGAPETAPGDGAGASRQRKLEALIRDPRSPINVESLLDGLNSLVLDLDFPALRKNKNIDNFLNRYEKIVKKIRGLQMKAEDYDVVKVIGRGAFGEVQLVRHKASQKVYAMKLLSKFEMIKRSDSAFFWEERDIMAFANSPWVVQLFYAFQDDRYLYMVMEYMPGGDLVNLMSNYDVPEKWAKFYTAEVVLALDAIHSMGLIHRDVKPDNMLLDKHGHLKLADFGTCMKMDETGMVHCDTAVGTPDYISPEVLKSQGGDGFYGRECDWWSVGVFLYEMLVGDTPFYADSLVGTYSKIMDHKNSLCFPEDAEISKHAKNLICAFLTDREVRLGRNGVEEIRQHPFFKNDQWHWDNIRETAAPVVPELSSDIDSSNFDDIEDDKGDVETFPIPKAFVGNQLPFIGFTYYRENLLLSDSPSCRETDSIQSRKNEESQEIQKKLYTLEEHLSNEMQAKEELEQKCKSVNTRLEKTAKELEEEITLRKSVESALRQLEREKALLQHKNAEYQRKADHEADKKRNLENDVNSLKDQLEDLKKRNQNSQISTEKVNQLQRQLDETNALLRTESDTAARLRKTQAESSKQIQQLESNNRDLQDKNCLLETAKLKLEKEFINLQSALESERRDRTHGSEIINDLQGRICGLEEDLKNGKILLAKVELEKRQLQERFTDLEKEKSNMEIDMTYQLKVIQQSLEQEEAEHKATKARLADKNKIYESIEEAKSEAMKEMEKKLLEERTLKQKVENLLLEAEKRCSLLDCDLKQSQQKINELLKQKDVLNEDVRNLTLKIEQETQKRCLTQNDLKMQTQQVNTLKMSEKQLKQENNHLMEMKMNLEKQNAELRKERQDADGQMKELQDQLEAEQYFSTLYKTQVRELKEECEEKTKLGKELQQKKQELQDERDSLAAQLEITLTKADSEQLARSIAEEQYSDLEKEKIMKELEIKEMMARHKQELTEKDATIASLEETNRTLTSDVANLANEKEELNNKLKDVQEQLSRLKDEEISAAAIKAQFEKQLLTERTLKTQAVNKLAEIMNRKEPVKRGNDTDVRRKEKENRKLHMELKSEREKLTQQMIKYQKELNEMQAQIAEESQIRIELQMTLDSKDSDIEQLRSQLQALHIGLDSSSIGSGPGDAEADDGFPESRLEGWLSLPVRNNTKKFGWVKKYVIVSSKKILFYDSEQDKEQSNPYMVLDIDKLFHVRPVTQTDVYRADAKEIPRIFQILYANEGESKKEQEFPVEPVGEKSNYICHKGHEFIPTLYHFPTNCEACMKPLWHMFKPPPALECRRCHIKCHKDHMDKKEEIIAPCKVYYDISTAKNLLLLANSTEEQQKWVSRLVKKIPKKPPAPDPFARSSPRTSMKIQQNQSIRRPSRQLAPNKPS

[6] = target: T2, MAP kinase-activated protein kinase 5 (Homo sapiens) (UniProt Q8IW41); assay: Inhibition of PRAK at 1 uM relative to control
T2 sequence (whole entry): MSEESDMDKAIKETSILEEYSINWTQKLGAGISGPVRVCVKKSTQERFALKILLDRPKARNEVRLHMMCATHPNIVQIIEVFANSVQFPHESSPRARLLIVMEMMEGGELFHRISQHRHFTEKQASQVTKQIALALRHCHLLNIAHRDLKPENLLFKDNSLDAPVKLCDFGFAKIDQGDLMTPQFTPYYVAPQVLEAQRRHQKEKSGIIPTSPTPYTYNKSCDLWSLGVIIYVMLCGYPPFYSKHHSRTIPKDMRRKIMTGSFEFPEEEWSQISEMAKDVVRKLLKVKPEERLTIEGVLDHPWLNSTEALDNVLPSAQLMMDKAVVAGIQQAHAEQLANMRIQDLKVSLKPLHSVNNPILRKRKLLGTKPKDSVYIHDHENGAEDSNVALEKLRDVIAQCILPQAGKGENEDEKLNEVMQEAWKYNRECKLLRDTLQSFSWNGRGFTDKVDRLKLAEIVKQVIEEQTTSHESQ

[7] = target: T3, Serine/threonine-protein kinase Chk1 (Homo sapiens) (UniProt O14757); assay: Inhibition of CHK1 at 1 uM relative to control
T3 sequence (whole entry): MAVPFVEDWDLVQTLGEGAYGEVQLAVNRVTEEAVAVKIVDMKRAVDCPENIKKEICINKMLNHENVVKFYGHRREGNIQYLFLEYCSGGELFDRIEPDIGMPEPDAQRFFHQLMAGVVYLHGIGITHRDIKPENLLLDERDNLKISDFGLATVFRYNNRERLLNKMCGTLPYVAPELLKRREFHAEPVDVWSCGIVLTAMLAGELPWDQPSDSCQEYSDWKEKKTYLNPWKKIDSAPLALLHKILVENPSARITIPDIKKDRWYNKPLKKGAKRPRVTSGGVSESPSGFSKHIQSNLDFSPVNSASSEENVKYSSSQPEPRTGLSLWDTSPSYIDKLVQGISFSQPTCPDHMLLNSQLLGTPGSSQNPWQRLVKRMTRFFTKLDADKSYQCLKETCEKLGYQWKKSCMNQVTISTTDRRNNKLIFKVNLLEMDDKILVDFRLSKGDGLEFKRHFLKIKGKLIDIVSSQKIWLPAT

[8] = target: T4, Inhibitor of nuclear factor kappa-B kinase subunit beta (Homo sapiens) (UniProt O14920); assay: Inhibition of IKK-beta at 1 uM relative to control
T4 sequence (whole entry): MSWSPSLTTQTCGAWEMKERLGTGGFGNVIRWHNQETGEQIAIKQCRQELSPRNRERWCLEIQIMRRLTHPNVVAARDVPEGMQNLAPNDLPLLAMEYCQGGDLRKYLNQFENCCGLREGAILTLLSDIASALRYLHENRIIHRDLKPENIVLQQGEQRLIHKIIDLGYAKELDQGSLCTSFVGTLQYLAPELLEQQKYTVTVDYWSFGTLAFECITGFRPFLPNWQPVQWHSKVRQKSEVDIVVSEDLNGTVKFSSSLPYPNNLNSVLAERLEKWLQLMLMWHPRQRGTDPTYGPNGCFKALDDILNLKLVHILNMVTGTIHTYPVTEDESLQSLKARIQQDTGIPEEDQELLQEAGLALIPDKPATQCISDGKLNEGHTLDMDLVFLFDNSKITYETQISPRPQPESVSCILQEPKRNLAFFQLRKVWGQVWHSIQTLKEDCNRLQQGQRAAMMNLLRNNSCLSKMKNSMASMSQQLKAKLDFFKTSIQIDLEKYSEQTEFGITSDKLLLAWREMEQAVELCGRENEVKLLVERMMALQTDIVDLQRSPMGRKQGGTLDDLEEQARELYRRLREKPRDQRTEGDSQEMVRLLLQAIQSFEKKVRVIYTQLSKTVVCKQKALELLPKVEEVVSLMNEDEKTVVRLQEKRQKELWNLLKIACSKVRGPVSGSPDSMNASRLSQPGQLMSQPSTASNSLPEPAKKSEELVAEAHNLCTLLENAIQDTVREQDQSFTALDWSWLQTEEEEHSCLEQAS

[9] = target: Serine/threonine-protein kinase B-raf (Homo sapiens, UniProt P15056, V600E); assay: Inhibition of BRAF V600E mutant-mediated ERK phosphorylation in human WM266.4 cells; type: cell-based
Serine/threonine-protein kinase B-raf, sequence (P15056 2-766 V600E limits assumed): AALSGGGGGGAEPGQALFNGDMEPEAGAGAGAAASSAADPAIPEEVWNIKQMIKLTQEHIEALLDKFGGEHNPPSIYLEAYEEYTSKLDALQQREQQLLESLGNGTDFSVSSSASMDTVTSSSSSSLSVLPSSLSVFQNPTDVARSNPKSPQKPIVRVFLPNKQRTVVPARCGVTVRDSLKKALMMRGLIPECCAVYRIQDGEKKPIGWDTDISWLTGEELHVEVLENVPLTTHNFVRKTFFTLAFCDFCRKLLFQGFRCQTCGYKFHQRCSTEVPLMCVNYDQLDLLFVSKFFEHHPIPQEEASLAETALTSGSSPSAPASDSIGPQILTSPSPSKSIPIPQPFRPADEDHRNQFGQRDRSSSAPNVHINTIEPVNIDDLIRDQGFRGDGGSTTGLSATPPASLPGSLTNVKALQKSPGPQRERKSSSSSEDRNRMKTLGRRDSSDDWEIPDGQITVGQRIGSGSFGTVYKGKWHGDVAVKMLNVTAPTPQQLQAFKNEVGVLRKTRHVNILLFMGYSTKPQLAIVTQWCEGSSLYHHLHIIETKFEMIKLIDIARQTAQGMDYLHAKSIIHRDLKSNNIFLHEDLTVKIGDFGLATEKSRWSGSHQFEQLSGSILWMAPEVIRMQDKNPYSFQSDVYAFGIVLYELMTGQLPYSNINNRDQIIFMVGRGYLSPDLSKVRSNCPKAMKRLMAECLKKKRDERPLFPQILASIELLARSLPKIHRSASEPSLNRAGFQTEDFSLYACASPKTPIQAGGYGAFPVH
Outline: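 Cellular pathway read-out: ERK phosphorylation (pERK) was measured in WM266.4 melanoma cells and reported as an IC50.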

[10] = Inhibition of PHK at 1 uM relative to control
[11] = target: MAP kinase-interacting serine/threonine-protein kinase 1 (Homo sapiens) (UniProt Q9BUB5); assay: Inhibition of MNK1 at 1 uM relative to control
MAP kinase-interacting serine/threonine-protein kinase 1 (Homo sapiens), sequence (Q9BUB5 whole entry, looked up): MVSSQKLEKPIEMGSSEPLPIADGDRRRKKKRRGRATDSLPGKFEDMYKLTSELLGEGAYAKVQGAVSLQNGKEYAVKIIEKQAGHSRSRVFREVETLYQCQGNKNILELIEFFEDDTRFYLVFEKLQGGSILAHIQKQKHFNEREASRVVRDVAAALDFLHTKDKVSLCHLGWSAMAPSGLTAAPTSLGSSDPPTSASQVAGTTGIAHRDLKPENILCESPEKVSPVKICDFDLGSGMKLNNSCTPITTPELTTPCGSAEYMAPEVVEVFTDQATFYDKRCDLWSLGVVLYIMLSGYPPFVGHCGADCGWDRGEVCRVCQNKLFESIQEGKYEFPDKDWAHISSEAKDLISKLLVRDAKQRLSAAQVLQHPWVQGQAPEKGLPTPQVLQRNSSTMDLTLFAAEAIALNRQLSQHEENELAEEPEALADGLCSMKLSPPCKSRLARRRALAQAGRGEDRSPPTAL

Calcium/calmodulin-dependent protein kinase type 1 (Homo sapiens), sequence (Q14012 whole entry, looked up): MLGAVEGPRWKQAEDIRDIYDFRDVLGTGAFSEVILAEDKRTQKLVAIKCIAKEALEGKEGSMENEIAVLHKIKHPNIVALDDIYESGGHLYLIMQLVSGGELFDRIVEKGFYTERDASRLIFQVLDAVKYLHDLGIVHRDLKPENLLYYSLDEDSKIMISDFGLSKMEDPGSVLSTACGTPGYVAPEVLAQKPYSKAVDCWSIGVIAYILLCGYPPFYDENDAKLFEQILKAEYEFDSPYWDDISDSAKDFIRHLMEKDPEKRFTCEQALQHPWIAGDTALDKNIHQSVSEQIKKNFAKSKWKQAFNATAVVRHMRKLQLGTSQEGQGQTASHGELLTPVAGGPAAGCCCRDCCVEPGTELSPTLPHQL

O=C(Nc1cc(C(F)(F)F)ccc1F)Nc1ccc(Oc2ccnc3[nH]c(=O)[nH]c23)c2ccccc12
residual activity [1]: < 25%
residual activity [2]: 75%
residual activity [3]: < 25%
residual activity [4]: 100%
residual activity [5]: 75%
residual activity [6]: 75%
residual activity [7]: 100%
residual activity [8]: 100%
IC50 [9]: 214 nM
residual activity [10]: 100%
residual activity [11]: 100%

CSc1cc(Oc2ccnc3[nH]c(=O)[nH]c23)ccc1NC(=O)Nc1cccc(C(F)(F)F)c1
residual activity [1]: < 25%
residual activity [2]: 50%
residual activity [3]: 50%
residual activity [4]: 100%
residual activity [5]: 75%
residual activity [6]: 75%
residual activity [7]: 100%
residual activity [8]: 100%
IC50 [9]: 1300 nM
residual activity [10]: 100%
residual activity [11]: 100%

CC(C)(C)c1cccc(NC(=O)Nc2ccc(Oc3ccnc4[nH]c(=O)[nH]c34)c3ccccc23)c1
residual activity [1]: 75%
residual activity [2]: 50%
residual activity [3]: 75%
residual activity [4]: 75%
residual activity [5]: 75%
residual activity [6]: 75%
residual activity [7]: 75%
residual activity [8]: 75%
IC50 [9]: 19300 nM
residual activity [10]: 75%
residual activity [11]: 75%
